Data as given in PMC4929832 (Nature, 2016).
pEC50, pIC50: −log10 of the molar value.

Columns and labels:
[1] = target: PKC-ZETA (Homo sapiens, UniProt Q05513); test: kinase panel; type: biochemical
[2] = target: Monoamine Oxidase A (Homo sapiens, UniProt P21397); test: Monoamine Oxidase A assay; type: biochemical
[3] = target: AKT2 (Homo sapiens, UniProt P31751); test: kinase panel; type: biochemical
[4] = target: SGK1 (Homo sapiens, UniProt O00141); test: kinase panel; type: biochemical
[5] = target: LCK (Homo sapiens, UniProt P06239); test: kinase panel; type: biochemical
[6] = target: MKNK1 (Homo sapiens, UniProt Q9BUB5); test: kinase panel; type: biochemical
[7] = target: PKN2 (Homo sapiens, UniProt Q16513); test: kinase panel; type: biochemical
[8] = target: GRK3 (Homo sapiens, UniProt P35626); test: kinase panel; type: biochemical
[9] = target: PIM3 (Homo sapiens, UniProt Q86V86); test: kinase panel; type: biochemical
[10] = target: MAPKAPK2 (Homo sapiens, UniProt P49137); test: kinase panel; type: biochemical
[11] = target: CDK9-CYCLINT1 (Homo sapiens, UniProt P50750); test: kinase panel; type: biochemical
[12] = target: CDK2-CYCLINA (Homo sapiens, UniProt P24941); test: kinase panel; type: biochemical
[13] = target: HIPK3 (Homo sapiens, UniProt Q9H422); test: kinase panel; type: biochemical
[14] = tested on: L858R/T790M/C797S mutant lung tumors (genetically engineered mice); test: Mouse efficacy study, tumor volume by MRI; type: in vivo; settings: EAI045 and cetuximab
How it was run: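 Transgenic lung tumors were induced at 6 weeks of age: exon19del/T790M mice by doxycycline diet, L858R/T790M/C797S mice by intranasal Ad-Cre. The test compound in 10% NMP/90% PEG-300 was given at 60 mg/kg daily by oral gavage. […] MRI ran at baseline and every 2 weeks, and tumor volume was quantified in 3D at 4 weeks. Cohorts were non-blinded and not randomized.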

[15] = target: SRPK1 (Homo sapiens, UniProt Q96SB4); test: kinase panel; type: biochemical
[16] = target: Adenosine 3 receptor (Homo sapiens, UniProt P0DMS8); test: Adenosine 3 receptor binding assay
[17] = target: MEK2 (Homo sapiens, UniProt P36507); test: kinase panel; type: biochemical
[18] = target: FGFR1 (Homo sapiens, UniProt P11362); test: kinase panel; type: biochemical
[19] = target: AKT3 (Homo sapiens, UniProt Q9Y243); test: kinase panel; type: biochemical
[20] = target: TYRO3 (Homo sapiens, UniProt Q06418); test: kinase panel; type: biochemical
[21] = target: PKA (Homo sapiens, UniProt P17612); test: kinase panel; type: biochemical
[22] = target: CAMK1D (Homo sapiens, UniProt Q8IU85); test: kinase panel; type: biochemical
[23] = target: EPH-A5 (Homo sapiens, UniProt P54756); test: kinase panel; type: biochemical
[24] = target: TAK1-TAB1 (Homo sapiens, UniProt O43318); test: kinase panel; type: biochemical
[25] = target: TXK (Homo sapiens, UniProt P42681); test: kinase panel; type: biochemical
[26] = target: P70S6K2 (Homo sapiens, UniProt Q9UBS0); test: kinase panel; type: biochemical
[27] = target: MST1 (Homo sapiens, UniProt Q13043); test: kinase panel; type: biochemical
[28] = target: MUSK (Homo sapiens, UniProt O15146); test: kinase panel; type: biochemical
[29] = tested on: H1975 cells; test: Proliferation assay; type: cell-based
How it was run: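 Cells were maintained in 10% FBS/RPMI with penicillin/streptomycin and plated at 500 cells/well in 10% FBS RPMI. Serially diluted test compound was pin-transferred. Viability was read after 3 days by CellTiter-Glo luminescence and normalized to 0.1% DMSO-treated cells and empty wells. EC50 was obtained by non-linear regression curve fitting.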

[30] = target: HIPK2 (Homo sapiens, UniProt Q9H2X6); test: kinase panel; type: biochemical
[31] = target: PXR Receptor (Homo sapiens, UniProt O75469); test: PXR Receptor antagonist assay; type: cell-based
[32] = target: LATS2 (Homo sapiens, UniProt Q9NRM7); test: kinase panel; type: biochemical
[33] = target: Beta 1 adrenergic receptor (Homo sapiens, UniProt P08588); test: Beta 1 adrenergic receptor assay; type: binding
[34] = target: SNF1LK2 (Homo sapiens, UniProt Q9H0K1); test: kinase panel; type: biochemical
[35] = target: ROS (Homo sapiens, UniProt P08922); test: kinase panel; type: biochemical
[36] = target: CDK7 (Homo sapiens, UniProt P50613); test: kinase panel; type: biochemical
[37] = target: JAK1 (Homo sapiens, UniProt P23458); test: kinase panel; type: biochemical
[38] = target: ALK6 (Homo sapiens, UniProt O00238); test: kinase panel; type: biochemical
[39] = target: NDR2 (Homo sapiens, UniProt Q9Y2H1); test: kinase panel; type: biochemical
[40] = target: CHEK2 (Homo sapiens, UniProt O96017); test: kinase panel; type: biochemical

Monoamine Oxidase A, sequence (P21397 whole entry): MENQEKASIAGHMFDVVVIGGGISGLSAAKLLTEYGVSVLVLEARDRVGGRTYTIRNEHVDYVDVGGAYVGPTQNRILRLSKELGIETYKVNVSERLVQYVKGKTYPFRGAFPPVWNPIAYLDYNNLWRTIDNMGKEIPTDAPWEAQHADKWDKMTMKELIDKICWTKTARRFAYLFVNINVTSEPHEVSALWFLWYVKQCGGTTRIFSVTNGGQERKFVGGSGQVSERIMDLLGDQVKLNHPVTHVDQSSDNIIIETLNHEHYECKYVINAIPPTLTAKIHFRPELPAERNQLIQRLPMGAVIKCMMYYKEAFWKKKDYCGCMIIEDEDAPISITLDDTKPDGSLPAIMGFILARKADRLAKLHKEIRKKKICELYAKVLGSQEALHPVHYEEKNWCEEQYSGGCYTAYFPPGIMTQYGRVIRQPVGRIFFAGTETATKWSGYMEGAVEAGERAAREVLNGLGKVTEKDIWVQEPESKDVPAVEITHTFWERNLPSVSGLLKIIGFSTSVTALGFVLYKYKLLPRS
SGK1, sequence (O00141 whole entry): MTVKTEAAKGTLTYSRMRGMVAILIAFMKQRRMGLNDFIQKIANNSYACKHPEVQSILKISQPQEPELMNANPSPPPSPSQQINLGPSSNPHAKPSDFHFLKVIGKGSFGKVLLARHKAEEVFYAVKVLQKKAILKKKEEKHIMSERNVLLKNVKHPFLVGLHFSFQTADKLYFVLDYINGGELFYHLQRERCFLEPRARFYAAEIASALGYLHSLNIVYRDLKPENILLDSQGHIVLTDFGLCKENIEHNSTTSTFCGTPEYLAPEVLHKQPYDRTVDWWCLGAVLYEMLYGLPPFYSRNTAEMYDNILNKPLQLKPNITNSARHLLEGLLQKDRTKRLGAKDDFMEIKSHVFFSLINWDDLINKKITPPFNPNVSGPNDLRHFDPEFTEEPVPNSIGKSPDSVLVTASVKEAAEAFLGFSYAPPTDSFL
LCK, sequence (P06239 whole entry): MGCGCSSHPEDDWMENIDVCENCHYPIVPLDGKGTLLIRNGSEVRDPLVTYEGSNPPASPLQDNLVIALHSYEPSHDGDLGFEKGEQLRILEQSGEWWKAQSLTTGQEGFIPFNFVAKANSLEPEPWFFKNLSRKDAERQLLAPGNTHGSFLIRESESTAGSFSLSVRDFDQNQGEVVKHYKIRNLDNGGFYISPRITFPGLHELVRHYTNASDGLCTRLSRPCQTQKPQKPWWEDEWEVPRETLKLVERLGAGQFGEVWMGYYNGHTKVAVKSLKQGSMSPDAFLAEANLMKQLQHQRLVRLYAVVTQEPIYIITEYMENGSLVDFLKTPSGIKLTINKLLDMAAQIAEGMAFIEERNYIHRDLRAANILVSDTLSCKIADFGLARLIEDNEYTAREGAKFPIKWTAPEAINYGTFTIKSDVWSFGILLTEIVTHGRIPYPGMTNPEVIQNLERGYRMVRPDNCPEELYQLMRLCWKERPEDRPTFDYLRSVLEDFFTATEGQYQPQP
Beta 1 adrenergic receptor, sequence (P08588 whole entry, species assumed): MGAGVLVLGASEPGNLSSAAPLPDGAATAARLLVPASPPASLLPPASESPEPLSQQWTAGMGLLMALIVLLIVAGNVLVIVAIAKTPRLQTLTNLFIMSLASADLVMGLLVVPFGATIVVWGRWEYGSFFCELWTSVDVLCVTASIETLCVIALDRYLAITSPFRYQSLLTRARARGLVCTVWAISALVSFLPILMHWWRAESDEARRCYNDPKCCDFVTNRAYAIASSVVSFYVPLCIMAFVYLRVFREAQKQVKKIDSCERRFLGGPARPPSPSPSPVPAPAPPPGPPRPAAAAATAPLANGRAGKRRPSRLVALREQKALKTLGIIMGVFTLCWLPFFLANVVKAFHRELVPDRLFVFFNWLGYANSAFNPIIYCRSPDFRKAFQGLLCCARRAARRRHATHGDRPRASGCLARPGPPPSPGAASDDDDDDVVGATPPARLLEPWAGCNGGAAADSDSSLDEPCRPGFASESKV
Adenosine 3 receptor, sequence (P0DMS8 whole entry): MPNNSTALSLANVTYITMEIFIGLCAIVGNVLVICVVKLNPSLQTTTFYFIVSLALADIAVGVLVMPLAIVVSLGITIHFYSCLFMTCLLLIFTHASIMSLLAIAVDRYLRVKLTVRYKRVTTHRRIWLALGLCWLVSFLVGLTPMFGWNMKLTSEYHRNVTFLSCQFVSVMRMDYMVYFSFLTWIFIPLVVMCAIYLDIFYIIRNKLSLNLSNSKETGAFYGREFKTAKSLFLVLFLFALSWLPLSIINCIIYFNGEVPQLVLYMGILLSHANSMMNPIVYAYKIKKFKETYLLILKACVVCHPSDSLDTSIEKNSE
NDR2, sequence (Q9Y2H1 whole entry): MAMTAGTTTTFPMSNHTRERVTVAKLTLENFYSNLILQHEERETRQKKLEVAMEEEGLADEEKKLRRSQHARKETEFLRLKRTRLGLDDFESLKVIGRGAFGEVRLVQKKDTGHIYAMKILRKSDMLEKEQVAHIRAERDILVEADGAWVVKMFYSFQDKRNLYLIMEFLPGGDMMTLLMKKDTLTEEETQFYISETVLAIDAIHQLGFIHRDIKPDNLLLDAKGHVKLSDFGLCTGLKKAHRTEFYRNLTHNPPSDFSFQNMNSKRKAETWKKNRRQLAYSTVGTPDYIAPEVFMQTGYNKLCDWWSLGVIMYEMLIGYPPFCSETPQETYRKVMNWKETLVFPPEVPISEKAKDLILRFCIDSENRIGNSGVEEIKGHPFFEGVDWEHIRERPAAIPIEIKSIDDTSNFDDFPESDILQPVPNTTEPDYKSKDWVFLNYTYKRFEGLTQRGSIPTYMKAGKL
MEK2, sequence (P36507 whole entry): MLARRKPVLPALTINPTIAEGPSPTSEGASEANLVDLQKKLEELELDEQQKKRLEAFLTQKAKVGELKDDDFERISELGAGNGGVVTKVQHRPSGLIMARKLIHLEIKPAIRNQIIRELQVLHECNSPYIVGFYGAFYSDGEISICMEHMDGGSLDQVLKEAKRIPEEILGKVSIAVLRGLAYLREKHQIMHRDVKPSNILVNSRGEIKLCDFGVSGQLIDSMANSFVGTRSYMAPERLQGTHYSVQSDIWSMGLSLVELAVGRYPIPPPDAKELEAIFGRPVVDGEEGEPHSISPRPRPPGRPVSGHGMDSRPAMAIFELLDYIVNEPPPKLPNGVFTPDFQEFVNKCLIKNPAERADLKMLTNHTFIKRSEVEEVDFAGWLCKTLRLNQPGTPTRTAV
CAMK1D, sequence (Q8IU85 whole entry): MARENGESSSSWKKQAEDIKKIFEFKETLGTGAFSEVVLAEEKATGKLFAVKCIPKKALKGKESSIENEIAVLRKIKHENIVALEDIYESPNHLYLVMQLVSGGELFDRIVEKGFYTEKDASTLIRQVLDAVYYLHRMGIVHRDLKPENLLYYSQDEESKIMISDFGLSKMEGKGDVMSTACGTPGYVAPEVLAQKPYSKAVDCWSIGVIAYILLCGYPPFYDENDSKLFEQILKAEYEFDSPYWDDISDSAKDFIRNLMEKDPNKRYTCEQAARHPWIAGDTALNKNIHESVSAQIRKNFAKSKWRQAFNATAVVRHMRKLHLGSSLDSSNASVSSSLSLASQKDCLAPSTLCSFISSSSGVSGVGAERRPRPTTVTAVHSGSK
TYRO3, sequence (Q06418 41-890): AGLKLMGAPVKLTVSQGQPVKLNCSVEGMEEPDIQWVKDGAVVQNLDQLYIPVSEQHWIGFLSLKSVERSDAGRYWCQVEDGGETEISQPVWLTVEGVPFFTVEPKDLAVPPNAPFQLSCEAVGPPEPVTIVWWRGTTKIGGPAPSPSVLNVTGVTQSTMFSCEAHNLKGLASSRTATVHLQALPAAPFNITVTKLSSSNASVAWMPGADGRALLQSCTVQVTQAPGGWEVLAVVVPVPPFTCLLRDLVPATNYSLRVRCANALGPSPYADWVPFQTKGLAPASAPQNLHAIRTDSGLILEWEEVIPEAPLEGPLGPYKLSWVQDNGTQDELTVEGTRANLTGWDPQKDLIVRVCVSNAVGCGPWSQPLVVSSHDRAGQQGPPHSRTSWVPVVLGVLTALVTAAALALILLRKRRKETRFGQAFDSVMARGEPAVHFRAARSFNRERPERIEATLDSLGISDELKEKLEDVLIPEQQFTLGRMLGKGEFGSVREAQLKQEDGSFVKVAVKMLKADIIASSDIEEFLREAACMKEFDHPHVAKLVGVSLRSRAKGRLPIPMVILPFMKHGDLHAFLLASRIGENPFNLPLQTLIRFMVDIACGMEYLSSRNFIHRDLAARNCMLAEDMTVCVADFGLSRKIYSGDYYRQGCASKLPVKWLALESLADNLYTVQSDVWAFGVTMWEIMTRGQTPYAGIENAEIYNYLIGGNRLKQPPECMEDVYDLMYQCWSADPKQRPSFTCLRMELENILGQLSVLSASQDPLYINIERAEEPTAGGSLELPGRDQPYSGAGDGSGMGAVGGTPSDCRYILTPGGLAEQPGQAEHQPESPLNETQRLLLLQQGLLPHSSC

O=C(Nc1nccs1)C(c1cc(F)ccc1O)N1Cc2ccccc2C1=O (centres unmarked) [EAI045, 2-(5-fluoro-2-hydroxyphenyl)-2-(1-oxo-2,3-dihydro-1H-isoindol-2-yl)-N-(1,3-thiazol-2-yl)acetamide]
inhibition at 1 µM [1]: 0% | pIC50 [2]: < 4.52 | inhibition at 1 µM [3]: 0% | inhibition at 1 µM [4]: 6% | inhibition at 1 µM [5]: 0% | inhibition at 1 µM [6]: 0% | inhibition at 1 µM [7]: 1% | inhibition at 1 µM [8]: 0% | inhibition at 1 µM [9]: 1% | inhibition at 1 µM [10]: 0% | inhibition at 1 µM [11]: 6% | inhibition at 1 µM [12]: 1% | inhibition at 1 µM [13]: 0% | tumor response [14]: marked tumor shrinkage | inhibition at 1 µM [15]: 0% | pIC50 [16]: < 4.52 | inhibition at 1 µM [17]: 0% | inhibition at 1 µM [18]: 5% | inhibition at 1 µM [19]: 0% | inhibition at 1 µM [20]: 0% | inhibition at 1 µM [21]: 3% | inhibition at 1 µM [22]: 0% | inhibition at 1 µM [23]: 4% | inhibition at 1 µM [24]: 0% | inhibition at 1 µM [25]: 0% | inhibition at 1 µM [26]: 0% | inhibition at 1 µM [27]: 0% | inhibition at 1 µM [28]: 0% | anti-proliferative effect ([29]; H1975, concentrations as high as 10 μM): no anti-proliferative effect | pEC50 ([29]; Homo sapiens, NCI-H1975, 72 h, read-out: EC50 Proliferation): < 5.00 | inhibition at 1 µM [30]: 2% | pIC50 [31]: < 5.52 | inhibition at 1 µM [32]: 2% | pIC50 [33]: < 4.52 | inhibition at 1 µM [34]: 0% | inhibition at 1 µM [35]: 1% | inhibition at 1 µM [36]: 0% | inhibition at 1 µM [37]: 0% | inhibition at 1 µM [38]: 0% | inhibition at 1 µM [39]: 0% | inhibition at 1 µM [40]: 0%
